C2C12 statin: suppressors of statin myotoxicity in C2C12 myotubes, primary screen, cell-based, single point, plate reader; C2C12 myotubes + simvastatin, ATP luminescence, 48 h; scaled: DMSO 0, geranylgeraniol control 100; rescue of ATP level, % at 7.49 µM; 330,000 tested, 0.78% active; AID 602340, 2012;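 active means mean ATP rescue above about 67%, or every replicate alone reaching that limit, limit read from the data, passing the limit was not always enough; inconclusive means no clear call, values can overlap the other calls; inactive means mean under the limit and some replicate under it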;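 further: myotubes were challenged with 10 µM simvastatin during compound exposure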
DENV2 CPE rescue: inhibitors of DENV2 cytopathic effect, primary screen, cell-based, plate reader, single concentration | CPE inhibition, % at 9.99 µM | DENV2-infected cells, cytopathic effect rescue | 350,000 tested, 1.7% active | AID 651640, 2012; in the data active means CPE inhibition above about 20%, passing the limit was not always enough; inconclusive means no clear call, values can overlap the other calls; tested in BHK-21 cells;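 further: 0% = median of neutral control wells and 100% = median of positive control wells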
E-selectin induc: E-selectin induction in HUVECs, primary screen, imaging, HUVEC, immunofluorescence imaging, single point | P16581 | normalized: neutral wells 0, TNF-alpha wells 100 | activation, % at 7.58 µM | 260,000 tested, 0.37% active | AID 686992, 2013;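 active means mean E-selectin-positive cell signal at least 10% of the positive control, reached in at least 60% of replicates, without over 20% cell loss; inconclusive means no rule given, readout overlaps actives, possibly toxicity-flagged; inactive means the rest, including those meeting only one limit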
Target sequence (P16581 whole entry, looked up): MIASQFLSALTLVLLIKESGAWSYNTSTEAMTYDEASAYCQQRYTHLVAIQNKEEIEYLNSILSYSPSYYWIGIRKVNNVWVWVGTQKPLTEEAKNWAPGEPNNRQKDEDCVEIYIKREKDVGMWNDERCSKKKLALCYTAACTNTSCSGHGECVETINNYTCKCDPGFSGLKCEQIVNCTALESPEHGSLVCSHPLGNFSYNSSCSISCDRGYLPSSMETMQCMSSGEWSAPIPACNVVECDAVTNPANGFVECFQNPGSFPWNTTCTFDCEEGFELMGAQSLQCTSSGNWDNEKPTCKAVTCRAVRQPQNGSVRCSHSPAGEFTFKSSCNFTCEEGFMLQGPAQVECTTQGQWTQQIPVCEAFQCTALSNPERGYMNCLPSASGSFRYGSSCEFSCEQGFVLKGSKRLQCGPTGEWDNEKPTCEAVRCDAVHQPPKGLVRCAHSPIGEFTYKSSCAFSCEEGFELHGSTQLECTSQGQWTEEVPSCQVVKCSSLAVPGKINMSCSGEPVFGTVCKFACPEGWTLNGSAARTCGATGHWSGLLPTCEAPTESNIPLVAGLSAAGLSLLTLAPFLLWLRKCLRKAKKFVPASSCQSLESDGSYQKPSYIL
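material = human umbilical vein endothelial cells (HUVEC), E-selectin induction | quantity = 3,000 cells/well | medium = EGM-2 growth medium on 0.1% gelatin-coated wells | technique = immunofluorescence imaging | read-out basis = % PE-positive cells | control set = TNF-alpha positive control, DMSO neutral control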
Numbers without * were called inactive; ? = inconclusive; . = no result shown; + = active, no number; ! = not confirmed by another sample. Rows were chosen to be rich in hits. Some 2.2% of all compounds tested hit in one or more screens of this group.

SMILES	C2C12 statin	DENV2 CPE rescue	E-selectin induc
CC(C)(C)[C@@H]1C=C(C(=O)N2CCN(Cc3ccc4c(c3)OCO4)CC2)O[C@H](OCc2ccc(CO)cc2)C1	.	34*!	0
CC(C)(C)OC(=O)C[C@H]1C/C=C\C[C@@H](CC(=O)N[C@@H](CO)Cc2ccccc2)C(=O)NC[C@H](c2ccccc2)OC1=O	6	58*	1
O=C(C[C@H]1CC[C@@H]2[C@H](COC[C@H](O)CN2CCc2ccccc2)O1)NCc1ccc(F)cc1	-15	?	0
Cc1ccc2c(c1)c1c3n2CCN(C(=O)CN2CCN(C)CC2)C3CCC1 (centres undefined)	-6	.	.
CC(C)C(=O)Nc1ccc2c(c1)C(=O)N(C)[C@H]1CC[C@@H](CC(=O)NCc3ccccc3)O[C@@H]1CO2	-5	32*	0
C[C@H]1CN([C@@H](C)CO)C(=O)Cc2cc(NS(=O)(=O)c3ccccc3)ccc2O[C@H]1CN(C)C(=O)Nc1ccc(F)cc1	-1	5	0
COc1ccc(NC(=O)N(C)C[C@H]2OCc3cn(nn3)CCCC(=O)N([C@H](C)CO)C[C@H]2C)cc1	-1	2	0
N#CCCN1CCn2c1nc1ccccc12	-3	.	.
COc1ccc(OC)c(-c2nnc3n2N=C(c2ccc(OC)c(OCC4CC4)c2)CS3)c1	-44	.	.
O=C1OCCN1N1CCOC1=O	113*	6	0
COc1ccc(S(=O)(=O)N(C)C[C@H]2OCCCC[C@@H](C)Oc3ccc(NS(=O)(=O)c4c(C)noc4C)cc3C(=O)N([C@@H](C)CO)C[C@@H]2C)cc1	.	10	0
CCOC(=O)c1c(N)c2cc([N+](=O)[O-])cnc2n1C	.	3	1
Cc1noc(C)c1S(=O)(=O)Nc1ccc2c(c1)CC(=O)N([C@H](C)CO)C[C@@H](C)[C@H](CN(C)Cc1ccc(Cl)c(Cl)c1)O2	87*	15	0
CCCNC(=O)N1CC2(CCN(C(=O)COC)CC2)c2c(n(C)c3cc(OC)ccc23)[C@@H]1CO	.	70*	0
C[C@H]1CCCCO[C@H](CN(C)S(=O)(=O)c2ccc(F)cc2)[C@@H](C)CN([C@@H](C)CO)C(=O)c2cc(NC(=O)c3ccccc3)ccc2O1	.	4	0
COCc1cn(CC[C@@H]2CC[C@H](NC(=O)CCN3CCCCC3)[C@H](CO)O2)nn1	-1	1	0
C[C@H](CO)N1C[C@H](C)[C@@H](CN(C)Cc2ccc(Oc3ccccc3)cc2)Oc2ccc(NC(=O)Cc3cn(C)c4ccccc34)cc2CC1=O	114*	3	-1
COCCNC(=O)C[C@@H]1CC[C@H]2[C@H](COc3ccc(NC(=O)c4cc(C)on4)cc3C(=O)N2C)O1	-10	-1	0
C[C@H]1CN([C@@H](C)CO)C(=O)c2cc(NC(=O)CCCN(C)C)ccc2O[C@@H]1CN(C)S(=O)(=O)c1ccc(Cl)cc1	2	+	0
O=C(C[C@@H]1CC[C@@H](NS(=O)(=O)c2ccc(F)cc2)[C@@H](CO)O1)NCCN1CCCCC1	-3	3	-1
C[C@@H]1CCCCO[C@@H](CN(C)CC2CCCCC2)[C@@H](C)CN([C@H](C)CO)C(=O)c2cc(NC(=O)CCC(F)(F)F)ccc2O1	.	63*	1
CCCC(=O)Nc1cc(OC)c(NC(=S)Nc2ccc(CC)cc2)cc1OC	22	0	.
COc1cccc(-c2nnc(SCC(=O)N3CCCc4ccccc43)o2)c1	98*	.	.
C[C@@H]1CN([C@@H](C)CO)C(=O)Cc2cc(NC(=O)Cc3ccccc3)ccc2O[C@H]1CN(C)Cc1ccc(Cl)c(Cl)c1	-5	26*	1
COc1ccc(C(=O)COC(=O)CCCN=C2NS(=O)(=O)c3ccccc32)c(OC)c1	.	36*	-2
SMILES	C2C12 statin	DENV2 CPE rescue	E-selectin induc
O=C(Nc1ccc2oc(-c3ccncc3)nc2c1)c1ccccc1	8	3	0
COCC(=O)N1CC2(C1)[C@H](c1ccc(-c3cccc(C)c3)cc1)[C@H](CO)N2C(=O)C1CC1	.	49*	0
COc1ccc(NC(=O)N(C)C[C@H]2Oc3ccc(NC(=O)c4ccncc4)cc3C(=O)N([C@H](C)CO)C[C@H]2C)cc1	-6	-2	-5
C/C(=N\OCC(=O)Nc1ccccc1C(C)(C)C)c1ccc2c(c1)OCCO2	10	-1	0
Cc1ccc(S(=O)(=O)N(C)C[C@@H]2OCCCC[C@@H](C)Oc3ccc(NC(=O)Nc4ccc(C(F)(F)F)cc4)cc3C(=O)N([C@@H](C)CO)C[C@H]2C)cc1	.	53*	.
Cc1noc(C)c1S(=O)(=O)Nc1ccc2c(c1)C(=O)N([C@@H](C)CO)C[C@@H](C)[C@@H](CN(C)Cc1ccc(C(=O)O)cc1)OCCCC[C@@H](C)O2	.	4	0
CCOC(=O)c1oc2cccc(OC(C)=O)c2c1C	147*	.	.
O=C(C[C@H]1C[C@H]2c3cc(NC(=O)C4CCC4)ccc3O[C@H]2[C@H](CO)O1)NCC(F)(F)F	3	-1	0
Cc1cccc(-c2ccc([C@H]3[C@H](CO)N4CCCCN(C(=O)c5ccncc5)C[C@@H]34)cc2)c1	26	-4	0
C[C@H](CO)N1C[C@H](C)[C@@H](CN(C)Cc2ccc(Oc3ccccc3)cc2)Oc2c(NC(=O)c3ccc(-c4nccs4)cc3)cccc2C1=O	-26	-1	1
CCCN1C[C@H](C)[C@H](OC)CN(C)C(=O)c2ccc(NC(=O)Nc3ccccc3F)cc2OC[C@@H]1C	-4	-4	0
CCCN1[C@@H]2Cn3c(ccc(C4=CCCC4)c3=O)[C@H]1[C@@H](C(=O)NCCOC)[C@@H]2CO	1	?	-1
CCN(Cc1ccc(OC)c(COC)c1)CC1CCCN(CCc2cccc(F)c2)C1 (centres undefined)	15	14	.
C=CCN1C=C2C(=O)C(C)(OC(=O)c3cccs3)C(=O)C=C2C=C1CCCC(=O)OC (centres undefined)	-1	?	0
C[C@@H]1CCCCO[C@H](CN(C)C(=O)CCCN(C)C)[C@H](C)CN([C@@H](C)CO)C(=O)c2cc(NS(=O)(=O)c3cccs3)ccc2O1	.	-12	0
O=C(C[C@H]1CC[C@@H]2[C@H](COC[C@@H](O)CN2C(=O)c2ccccc2F)O1)NCc1ccc(F)cc1	0	38*	0
COc1ccc(S(=O)(=O)Nc2ccc3c(c2)C(=O)N([C@@H](C)CO)C[C@@H](C)[C@@H](CN(C)C(=O)Cc2ccccc2)OCCCC[C@H](C)O3)cc1	.	-4	0
C[C@H](CO)N1C[C@H](C)[C@@H](CN(C)C(=O)C2CCCCC2)OCCCC[C@H](C)Oc2ccc(NC(=O)Nc3cccc4ccccc34)cc2C1=O	.	14	0
C[C@@H]1CN([C@@H](C)CO)C(=O)c2cc(NC(=O)Cc3ccccc3)ccc2O[C@@H]1CN(C)Cc1ccc(Cl)c(Cl)c1	12	5	35*
CCCCN1C(=S)SC(C)(C)C1/[N+]([O-])=C/c1cccnc1 (centres undefined)	98*	.	.
CO[C@@H](CN(C)C(=O)C1CCOCC1)[C@@H](C)CN(C(=O)Nc1ccc(F)cc1)[C@@H](C)CO	8	4	0
CS(=O)(=O)Nc1ccc2c(c1)[C@H]1C[C@@H](CC(=O)NCc3ccncc3)O[C@H](CO)[C@H]1O2	5	5	0
C[C@@H]1CN([C@@H](C)CO)C(=O)c2cc(NS(C)(=O)=O)ccc2O[C@@H](C)CCCCO[C@@H]1CN(C)C(=O)Nc1ccc(F)cc1	.	1	0
CC=Cc1ccc2n(c1=O)C[C@H]1[C@H](CO)[C@@H](C(=O)NCCOC)[C@@H]2N1Cc1ccccc1 (mixture of isomers)	-2	8	0

Screens (PubChem BioAssay)
